{"source": "ChEMBL document CHEMBL1932986", "about": "“Synthesis and in vitro antimycobacterial activity of compounds derived from (R)- and (S)-2-amino-1-butanol - The crucial role of the configuration” (Eur J Med Chem, 2012)", "key": {"[1]": {"system": "Mycobacterium tuberculosis", "assay": "Antimycobacterial activity against Mycobacterium tuberculosis H37Rv after 45 days", "assay_type": "functional", "outline": "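Canetti proportion method. Compound in DMSO is added to Löwenstein–Jensen egg medium before coagulation (30 min, 85 °C), tested at three levels plus a lower one where needed. Tubes are inoculated with H37Rv at 10⁵ cells/ml and incubated 45 days at 37 °C. Colony counts versus drug-free control give percentage inhibition.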"}, "HEK-293T": {"system": "HEK-293T", "assay": "Cytotoxicity against human HEK293T cells after 72 hrs by MTT assay", "assay_type": "cell-based", "outline": "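293T cells in RPMI-1640 with 10% heat-inactivated FCS and 2 mM L-glutamine, 37 °C, 5% CO2. Cells seeded at 3.5 × 10⁵ cells/ml, grown 24 h, then exposed 72 h to DMSO-diluted compounds (final solvent ≤0.5%), ≥8 wells per concentration. MTT added 4 h, formazan dissolved in 5% HCOOH/2-propanol, absorbance read at 580 nm. IC50 obtained by sigmoidal nonlinear regression against untreated control.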"}, "[2]": {"assay": "Selectivity index, ratio of IC50 for human HEK293T cells to MIC for Mycobacterium tuberculosis H37Rv", "assay_type": "functional, HEK-293T"}, "[3]": {"assay": "Solubility of the compound in deionized water", "assay_type": "physicochemical"}, "[4]": {"system": "Mycobacterium tuberculosis", "assay": "Ratio of ethambutol dihydrochloride MIC to compound MIC for Mycobacterium tuberculosis H37Rv", "assay_type": "functional"}, "Bacillus subtilis": {"system": "Bacillus subtilis", "assay": "Antibacterial activity against Bacillus subtilis ATCC 6633 at 50 mg/ml after 24 hrs by agar diffusion test", "assay_type": "functional", "outline": "(§1)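 Agar diffusion: wells in agar filled with […] DMSO solution of compound at various concentrations; diameter of clear zone around application point measured. Bacteria grown 24 h at 37 °C on nutrient agar. Compounds first screened at 50 mg/ml; those active then tested at lower concentrations. Bracketed value = lowest concentration (mg/ml) giving zone >11 mm, reported only if activity retained at ≤1.25 mg/ml.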"}, "Bacillus": {"system": "Bacillus", "assay": "Antibacterial activity against Bacillus idosus B 241 at 50 mg/ml after 24 hrs by agar diffusion test", "assay_type": "functional", "outline": "as §1"}, "Priestia megaterium": {"system": "Priestia megaterium", "assay": "Antibacterial activity against Bacillus megaterium NRRL 1353895 at 50 mg/ml after 24 hrs by agar diffusion test", "assay_type": "functional", "outline": "as §1"}, "Bacillus mycoides": {"system": "Bacillus mycoides", "assay": "Antibacterial activity against Bacillus mycoides DSMZ 274 at 50 mg/ml after 24 hrs by agar diffusion test", "assay_type": "functional", "outline": "as §1"}, "Bacillus cereus": {"system": "Bacillus cereus", "assay": "Antibacterial activity against Bacillus cereus ATCC 11778 at 50 mg/ml after 24 hrs by agar diffusion test", "assay_type": "functional", "outline": "as §1"}, "Acinetobacter johnsonii": {"system": "Acinetobacter johnsonii", "assay": "Antibacterial activity against Acinetobacter johnsonii ATCC 17909 at 50 mg/ml after 24 hrs by agar diffusion test", "assay_type": "functional", "outline": "as §1"}, "Staphylococcus aureus": {"system": "Staphylococcus aureus", "assay": "Antibacterial activity against Staphylococcus aureus NRRL B 313 at 50 mg/ml after 24 hrs by agar diffusion test", "assay_type": "functional", "outline": "(§2)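 Agar diffusion: bacteria grown 24 h at 37 °C on nutrient agar. Wells in the agar are filled with […] of compound solution in DMSO at various concentrations. The diameter of the clear zone around the application point is measured. Bracketed values give the lowest concentration (mg/ml) that produces a zone >11 mm. A first screen is run at 50 mg/ml.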"}, "Micrococcus luteus [5]": {"system": "Micrococcus luteus", "assay": "Antibacterial activity against Sarcina lutea ATCC 9341 at 50 mg/ml after 24 hrs by agar diffusion test", "assay_type": "functional", "outline": "as §2"}, "Micrococcus luteus [6]": {"system": "Micrococcus luteus", "assay": "Antibacterial activity against Micrococcus luteus ATCC 9631 at 50 mg/ml after 24 hrs by agar diffusion test", "assay_type": "functional", "outline": "as §1"}, "Escherichia coli": {"system": "Escherichia coli", "assay": "Antibacterial activity against Escherichia coli ATCC 8739 at 50 mg/ml after 24 hrs by agar diffusion test", "assay_type": "functional", "outline": "as §1"}, "Candida tropicalis": {"system": "Candida tropicalis", "assay": "Antifungal activity against Candida tropicalis ATCC 20336 at 50 mg/ml after 72 hrs by agar diffusion test", "assay_type": "functional", "outline": "(§3)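 Agar diffusion: yeasts grown on yeast peptone dextrose agar and fungi on potato dextrose agar. Wells are filled with […] of compound solution in DMSO at various concentrations, and the clear-zone diameter is measured. Bracketed values give the lowest concentration (mg/ml) that produces a zone >11 mm. A first screen is run at 50 mg/ml.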"}, "Saccharomyces cerevisiae": {"system": "Saccharomyces cerevisiae", "assay": "Antifungal activity against Saccharomyces cerevisiae ATCC 9763 at 50 mg/ml after 72 hrs by agar diffusion test", "assay_type": "functional", "outline": "as §3"}, "Penicillium chrysogenum": {"system": "Penicillium chrysogenum", "assay": "Antifungal activity against Penicillium chrysogenum CECT 2802 at 50 mg/ml after 72 hrs by agar diffusion test", "assay_type": "functional", "outline": "as §3"}}, "note": "The source made the active and inactive calls. The rule behind the calls is not given here.", "data": [{"smiles": "CC[C@H](CO)N1Cc2ccccc2C1=O", "values": [{"measurement": "MIC", "setting": "[1]", "result": 0.97, "unit": "µM"}, {"measurement": "IC50", "setting": "HEK-293T", "result": 89, "unit": "µM"}, {"measurement": "Selectivity Index", "setting": "[2]", "result": 91.8}, {"measurement": "solubility", "setting": "[3]", "result": 1, "unit": "mg/mL"}, {"measurement": "Ratio", "setting": "[4]", "result": 5}, {"measurement": "diameter of the inhibition zone (DIZ)", "setting": "Bacillus subtilis", "result": "inactive"}, {"measurement": "diameter of the inhibition zone (DIZ)", "setting": "Bacillus", "result": "inactive"}, {"measurement": "diameter of the inhibition zone (DIZ)", "setting": "Priestia megaterium", "result": "inactive"}, {"measurement": "diameter of the inhibition zone (DIZ)", "setting": "Bacillus mycoides", "result": "inactive"}, {"measurement": "diameter of the inhibition zone (DIZ)", "setting": "Bacillus cereus", "result": "inactive"}, {"measurement": "diameter of the inhibition zone (DIZ)", "setting": "Acinetobacter johnsonii", "result": "inactive"}, {"measurement": "diameter of the inhibition zone (DIZ)", "setting": "Staphylococcus aureus", "result": "inactive"}, {"measurement": "diameter of the inhibition zone (DIZ)", "setting": "Micrococcus luteus [5]", "result": "inactive"}, {"measurement": "diameter of the inhibition zone (DIZ)", "setting": "Micrococcus luteus [6]", "result": "inactive"}, {"measurement": "diameter of the inhibition zone (DIZ)", "setting": "Escherichia coli", "result": "inactive"}, {"measurement": "diameter of the inhibition zone (DIZ)", "setting": "Candida tropicalis", "result": "inactive"}, {"measurement": "diameter of the inhibition zone (DIZ)", "setting": "Saccharomyces cerevisiae", "result": "inactive"}, {"measurement": "diameter of the inhibition zone (DIZ)", "setting": "Penicillium chrysogenum", "result": "inactive"}]}, {"smiles": "CC[C@H](CO)NC(=O)c1ccccc1C(=O)N[C@H](CC)CO", "values": [{"measurement": "MIC", "setting": "[1]", "result": 0.65, "unit": "µM"}, {"measurement": "IC50", "setting": "HEK-293T", "result": 244, "unit": "µM"}, {"measurement": "Selectivity Index", "setting": "[2]", "result": 375.4}, {"measurement": "solubility", "setting": "[3]", "result": 46, "unit": "mg/mL"}, {"measurement": "Ratio", "setting": "[4]", "result": 5}, {"measurement": "diameter of the inhibition zone (DIZ)", "setting": "Bacillus subtilis", "result": "inactive"}, {"measurement": "diameter of the inhibition zone (DIZ)", "setting": "Bacillus", "result": "inactive"}, {"measurement": "diameter of the inhibition zone (DIZ)", "setting": "Priestia megaterium", "result": "inactive"}, {"measurement": "diameter of the inhibition zone (DIZ)", "setting": "Bacillus mycoides", "result": "inactive"}, {"measurement": "diameter of the inhibition zone (DIZ)", "setting": "Bacillus cereus", "result": "inactive"}, {"measurement": "diameter of the inhibition zone (DIZ)", "setting": "Acinetobacter johnsonii", "result": "inactive"}, {"measurement": "diameter of the inhibition zone (DIZ)", "setting": "Staphylococcus aureus", "result": "inactive"}, {"measurement": "diameter of the inhibition zone (DIZ)", "setting": "Micrococcus luteus [5]", "result": "inactive"}, {"measurement": "diameter of the inhibition zone (DIZ)", "setting": "Micrococcus luteus [6]", "result": "inactive"}, {"measurement": "diameter of the inhibition zone (DIZ)", "setting": "Escherichia coli", "result": "inactive"}, {"measurement": "diameter of the inhibition zone (DIZ)", "setting": "Candida tropicalis", "result": "inactive"}, {"measurement": "diameter of the inhibition zone (DIZ)", "setting": "Saccharomyces cerevisiae", "result": "inactive"}, {"measurement": "diameter of the inhibition zone (DIZ)", "setting": "Penicillium chrysogenum", "result": "inactive"}]}]}
